Measurements reported in ChEMBL document CHEMBL1649418, “Pyrimidine derivatives as potent and selective A3 adenosine receptor antagonists” (J Med Chem, 2011).

What was measured:
Assay type in all cases: cell-based
[1] = target: T1, Adenosine receptor A1 (Homo sapiens) (UniProt P30542); assay: Displacement of [3H]DPCPX from human adenosine A1 receptor expressed in CHO cells at 0.1 uM by liquid scintillation counting
T1 sequence (whole entry): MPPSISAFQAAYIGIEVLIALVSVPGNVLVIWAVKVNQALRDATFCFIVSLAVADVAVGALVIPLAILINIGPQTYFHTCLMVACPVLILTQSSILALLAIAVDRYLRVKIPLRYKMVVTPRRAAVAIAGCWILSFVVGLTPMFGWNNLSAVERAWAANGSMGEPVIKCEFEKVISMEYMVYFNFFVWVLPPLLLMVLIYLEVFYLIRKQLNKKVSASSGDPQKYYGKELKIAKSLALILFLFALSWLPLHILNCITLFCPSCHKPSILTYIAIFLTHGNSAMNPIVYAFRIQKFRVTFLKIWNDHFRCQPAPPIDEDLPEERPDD
How it was run: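 Transfected CHO cell membranes (15 μg) were incubated with [3H]DPCPX at 25 °C for 60 min, with six test concentrations from 0.1 nM to 1 μM. Nonspecific binding was defined with 10 μM R-PIA. Filters were washed four times with ice-cold buffer before scintillation counting. Ki (Cheng–Prusoff) is mean ± SEM, n=3; % displacement at 0.1 μM is n=2.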

[2] = target: T2, Adenosine receptor A3 (Homo sapiens, UniProt P0DMS8); assay: Displacement of [3H]NECA from human adenosine A3 receptor expressed in human HeLa cells by liquid scintillation counting
T2 sequence (P0DMS8 whole entry): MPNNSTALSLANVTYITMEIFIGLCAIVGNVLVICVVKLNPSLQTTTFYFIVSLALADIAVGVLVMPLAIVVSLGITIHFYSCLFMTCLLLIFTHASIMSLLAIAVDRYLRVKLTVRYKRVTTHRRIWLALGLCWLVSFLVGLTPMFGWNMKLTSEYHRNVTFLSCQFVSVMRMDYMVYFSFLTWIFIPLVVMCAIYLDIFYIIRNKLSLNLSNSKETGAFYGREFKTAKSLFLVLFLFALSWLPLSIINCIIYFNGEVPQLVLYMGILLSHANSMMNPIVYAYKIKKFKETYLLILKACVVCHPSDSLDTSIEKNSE
How it was run: (§1)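 HeLa membranes (90 μg) carrying hA3AR were incubated with [3H]NECA (30 nM) at 25 °C for 180 min, with six concentrations from 0.1 nM to 1 μM. Nonspecific binding was defined with 100 μM R-PIA. Filters were washed six times and counted by scintillation.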

[3] = target: Adenosine receptor A2a (Homo sapiens, UniProt P29274); assay: Displacement of [3H][…] from human adenosine A2A receptor expressed in human HeLa cells at 0.1 uM by liquid scintillation counting
Sequence of Adenosine receptor A2a (P29274 whole entry): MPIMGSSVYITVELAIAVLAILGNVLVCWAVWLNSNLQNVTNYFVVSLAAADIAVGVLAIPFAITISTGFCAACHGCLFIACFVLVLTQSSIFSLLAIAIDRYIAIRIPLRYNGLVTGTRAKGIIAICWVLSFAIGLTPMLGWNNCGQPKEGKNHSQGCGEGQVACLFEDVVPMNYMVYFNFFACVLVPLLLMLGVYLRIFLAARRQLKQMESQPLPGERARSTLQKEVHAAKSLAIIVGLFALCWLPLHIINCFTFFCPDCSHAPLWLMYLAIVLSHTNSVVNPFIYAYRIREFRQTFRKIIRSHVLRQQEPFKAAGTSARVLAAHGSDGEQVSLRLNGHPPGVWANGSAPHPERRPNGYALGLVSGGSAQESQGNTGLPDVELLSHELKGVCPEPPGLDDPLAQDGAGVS
How it was run: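 Nonspecific binding was defined with 50 μM NECA. Filters were washed four times with ice-cold buffer, then counted by scintillation. Ki (Cheng–Prusoff) is mean ± SEM, n=3; % displacement at 0.1 μM is n=2.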

[4] = target: T3, Adenosine receptor A2b (Homo sapiens) (UniProt P29275); assay: Displacement of [3H]DPCPX from human adenosine A2B receptor expressed in HEK293 cells at 0.1 uM by liquid scintillation counting
T3 sequence (whole entry): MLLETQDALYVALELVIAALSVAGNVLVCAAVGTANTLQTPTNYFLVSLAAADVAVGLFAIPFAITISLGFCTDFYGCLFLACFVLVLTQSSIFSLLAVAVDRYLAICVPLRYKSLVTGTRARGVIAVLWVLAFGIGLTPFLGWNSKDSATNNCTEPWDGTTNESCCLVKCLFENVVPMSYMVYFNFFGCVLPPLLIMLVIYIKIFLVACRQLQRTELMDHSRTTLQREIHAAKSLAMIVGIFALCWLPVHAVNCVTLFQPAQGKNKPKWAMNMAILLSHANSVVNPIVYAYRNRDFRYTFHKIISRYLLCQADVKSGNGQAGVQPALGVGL
How it was run: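 HEK-293 membranes (18 μg) were incubated with [3H]DPCPX (35 nM) at 25 °C for 30 min, with six concentrations from 0.1 nM to 1 μM. Nonspecific binding was defined with 400 μM NECA. Filters were washed six times with ice-cold buffer and counted by scintillation. Ki (Cheng–Prusoff) is mean ± SEM, n=3; % displacement at 0.1 μM is n=2.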

[5] = target: T4, Adenosine receptor A3 (Homo sapiens) (UniProt P0DMS8); assay: Displacement of [3H]NECA from human adenosine A3 receptor expressed in human HeLa cells at 0.1 uM by liquid scintillation counting
T4 sequence (whole entry): T2 sequence (P0DMS8 whole entry)
How it was run: as §1, with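 “scintillation. Ki (Cheng–Prusoff) is mean ± SEM, n=3; % displacement at 0.1 μM is n=2.” for “scintillation.”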

Row | Compound | inhibition [1] | Ki ([2]; read-out: Ki) | inhibition [3] | inhibition [4] | inhibition [5] | Ki ([2]; read-out: pKi (converted))
1 | CCC(=O)Nc1nc(/C=C/c2ccccc2)cc(/C=C/c2ccccc2)n1 | 1% | 142 nM | 1% | 1% |  | 
2 | CCC(=O)Nc1nc(-c2ccco2)cc(-c2ccco2)n1 | 24% | 1900 nM | 15% | 21% |  | 
3 | CCCC(=O)Nc1nc(-c2ccc(F)cc2)cc(-c2ccc(F)cc2)n1 | 18% |  | 5% | 2% | 27% | 
4 | CCCC(=O)Nc1cc(-c2ccc(OC)cc2OC)nc(-c2ccc(OC)cc2OC)n1 | 18% | 10.2 nM | 12% | 14% |  | 
5 | CCC(CC)C(=O)Nc1cc(-c2ccc(OC)cc2)nc(-c2ccc(OC)cc2)n1 | 3% | 58.1 nM | 6% | 8% |  | 
6 | CCC(CC)C(=O)Nc1cc(-c2ccc(OC)cc2OC)nc(-c2ccc(OC)cc2OC)n1 | 1% | 52.4 nM | 2% | 2% |  | 
7 | CCCC(=O)Nc1nc(-c2ccco2)cc(-c2ccco2)n1 | 17% |  | 23% | 15% | 1% | 
8 | CCCC(=O)Nc1cc(-c2ccc(C(F)(F)F)cc2)nc(-c2ccc(C(F)(F)F)cc2)n1 | 3% |  | 1% | 6% | 12% | 
9 | CC(=O)Nc1nc(-c2ccccc2F)cc(-c2ccccc2F)n1 | 8% |  | 12% | 10% | 15% | 
10 | CC(=O)Nc1nc(-c2ccoc2)cc(-c2ccoc2)n1 | 1% |  | 1% | 1% | 1% | 
11 | COc1ccc(-c2cc(NC(C)=O)nc(-c3ccc(OC)cc3)n2)cc1 | 1% |  | 10% | 4% |  | 
12 | CCCC(=O)Nc1nc(-c2ccoc2)cc(-c2ccoc2)n1 | 11% |  | 17% | 0% | 21% | 
13 | CCCC(=O)Nc1cc(/C=C/c2ccccc2)nc(/C=C/c2ccccc2)n1 | 1% |  | 1% | 8% | 25% | 
14 | CCC(=O)Nc1nc(-c2ccc(OC)cc2OC)cc(-c2ccc(OC)cc2OC)n1 | 3% |  | 14% | 3% | 17% | 
15 | CC(=O)Nc1nc(-c2ccc3c(c2)OCO3)cc(-c2ccc3c(c2)OCO3)n1 | 1% | 101 nM | 15% | 1% |  | 
16 | COc1ccc(-c2cc(NC(=O)C(C)C)nc(-c3ccc(OC)cc3)n2)cc1 | 5% | 12.2 nM | 1% | 3% |  | 
17 | CCC(=O)Nc1cc(/C=C/c2ccccc2)nc(/C=C/c2ccccc2)n1 | 17% | 46.9 nM | 2% | 2% |  | 
18 | CCC(=O)Nc1nc(-c2ccc(C(C)=O)cc2)cc(-c2ccc(C(C)=O)cc2)n1 | 1% |  | 12% | 1% | 17% | 
19 | CCC(=O)Nc1nc(-c2ccc(C(F)(F)F)cc2)cc(-c2ccc(C(F)(F)F)cc2)n1 | 2% |  | 12% | 9% | 2% | 
20 | CCCC(=O)Nc1cc(-c2ccc(SC)cc2)nc(-c2ccc(SC)cc2)n1 | 3% |  | 2% | 1% | 12% | 

Row | Compound | inhibition [1] | Ki ([2]; read-out: Ki) | inhibition [3] | inhibition [4] | inhibition [5] | Ki ([2]; read-out: pKi (converted))
21 | CCCC(=O)Nc1cc(-c2ccc(C(C)=O)cc2)nc(-c2ccc(C(C)=O)cc2)n1 | 2% | 133 nM | 1% | 1% |  | 
22 | CCCC(=O)Nc1nc(-c2ccccc2OC)cc(-c2ccccc2OC)n1 | 13% |  | 11% | 1% | 18% | 
23 | COc1ccc(-c2cc(NC(=O)C3CCCCC3)nc(-c3ccc(OC)cc3OC)n2)c(OC)c1 | 1% | 56.3 nM | 1% | 4% |  | 257 nM
24 | CCC(=O)Nc1cc(-c2ccc(C(F)(F)F)cc2)nc(-c2ccc(C(F)(F)F)cc2)n1 | 3% |  | 17% | 8% | 12% | 
25 | CCC(=O)Nc1cc(-c2ccc(OC)cc2OC)nc(-c2ccc(OC)cc2OC)n1 | 6% | 11.3 nM | 14% | 8% |  | 
26 | COc1ccc(-c2cc(NC(=O)C(C)C)nc(-c3ccc(OC)cc3OC)n2)c(OC)c1 | 18% | 15.9 nM | 1% | 1% |  | 
27 | COc1ccccc1-c1cc(NC(C)=O)nc(-c2ccccc2OC)n1 | 1% | 24.1 nM | 14% | 1% |  | 
28 | CCC(=O)Nc1nc(-c2ccc(C)cc2)cc(-c2ccc(C)cc2)n1 | 1% | 157 nM | 1% | 3% |  | 
29 | CC(=O)Nc1nc(-c2ccc(C)cc2)cc(-c2ccc(C)cc2)n1 | 3% | 47.3 nM | 6% | 3% |  | 
30 | CC(=O)Nc1cc(-c2ccc(C(C)=O)cc2)nc(-c2ccc(C(C)=O)cc2)n1 | 10% | 25.2 nM | 13% | 16% |  | 
31 | COc1ccc(-c2cc(NC(=O)C3CCCCC3)nc(-c3ccc(OC)cc3)n2)cc1 | 5% | 32.1 nM | 1% | 1% |  | 
32 | CC(=O)Nc1cc(/C=C/c2ccccc2)nc(/C=C/c2ccccc2)n1 | 1% | 15.6 nM | 13% | 1% |  | 
33 | CC(=O)Nc1cc(-c2ccc(Cl)cc2)nc(-c2ccc(Cl)cc2)n1 | 1% | 63.3 nM | 10% | 1% |  | 
34 | CCC(=O)Nc1cc(-c2ccc(SC)cc2)nc(-c2ccc(SC)cc2)n1 | 1% | 43.6 nM | 1% | 3% |  | 
35 | CSc1ccc(-c2cc(NC(C)=O)nc(-c3ccc(SC)cc3)n2)cc1 | 1% | 71.3 nM | 1% | 2% |  | 
36 | CCCC(=O)Nc1cc(-c2ccc(Cl)cc2)nc(-c2ccc(Cl)cc2)n1 | 16% | 103 nM | 21% | 1% |  | 
37 | CCC(=O)Nc1cc(-c2ccc(C(C)=O)cc2)nc(-c2ccc(C(C)=O)cc2)n1 | 1% | 43.9 nM | 1% | 2% |  | 
38 | CC(=O)Nc1cc(-c2ccc(C(F)(F)F)cc2)nc(-c2ccc(C(F)(F)F)cc2)n1 | 1% | 126 nM | 1% | 1% |  | 
39 | CCCC(=O)Nc1cc(-c2ccc(C)cc2)nc(-c2ccc(C)cc2)n1 | 16% | 59 nM | 2% | 3% |  | 
